The species named for one experiment is Homo sapiens. Put plainly: Inhibition of human serine racemase C2D2 mutant assessed as remaining enzyme activity by measuring D-serine production using L-serine as substrate at 1 mM incubated for > 8 hrs. The essentials: (§1)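 Recombinant human SRR C2D2 mutant, 8 µg, in 100 mM HEPES pH 8.0 with PLP, 1 mM MgCl2, 5 mM DTT, 1 mM ATP and 20 mM L-Ser. Product derivatized with 0.05% DNP in 2 M HCl for 5 min at 30 °C, then EtOH and 10 M NaOH added. Absorbance at 515 nm read after 10 min at room temperature.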

Experiment [1] is described as follows: Inhibition of human serine racemase C2D2 mutant assessed as remaining enzyme activity by measuring D-serine production using L-serine as substrate incubated for > 8 hrs. The essentials:
as §1

Experiment [2] addresses T1, Serine racemase (Mus musculus) (UniProt Q9QZX7).
T1 sequence (whole entry): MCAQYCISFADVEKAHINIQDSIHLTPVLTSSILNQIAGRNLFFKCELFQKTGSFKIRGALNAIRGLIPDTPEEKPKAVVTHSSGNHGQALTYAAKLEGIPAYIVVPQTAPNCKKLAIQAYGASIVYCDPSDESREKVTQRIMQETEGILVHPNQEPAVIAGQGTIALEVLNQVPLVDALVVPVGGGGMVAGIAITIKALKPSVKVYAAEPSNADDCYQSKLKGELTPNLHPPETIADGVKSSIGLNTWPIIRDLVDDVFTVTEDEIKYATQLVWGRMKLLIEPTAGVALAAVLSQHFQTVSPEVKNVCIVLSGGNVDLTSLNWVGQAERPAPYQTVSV
As to the kind of experiment: Inhibition of mouse serine racemase assessed as remaining enzyme activity by measuring D-serine production using L-serine as substrate at 1 mM incubated for > 8 hrs. The essentials:
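Recombinant mouse Srr, 1.25 µg, in 100 mM HEPES pH 8.0 with PLP, 1 mM MgCl2, 5 mM DTT, 1 mM ATP, 20 mM L-Ser and 1 mM inhibitor. Product derivatized with 0.05% DNP in 2 M HCl for 5 min at 30 °C, then EtOH and 10 M NaOH added. A515 read after 10 min at room temperature.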

For the next experiment, the system named is Mus musculus. Put plainly: In-vivo inhibition of SRR in Arc-LucTg HL mouse brain assessed as reduction in kainate-induced NMDA-type glutamate receptor activation by measuring decrease in bioluminescence signal at 15 mg/kg, po incubated for 3 hrs followed by kainate treatment measured after 2 hrs relative to control. The class given is functional. The gist of the method: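 Arc-Luc Tg hairless mice, baseline-imaged, then dosed 15 mg/kg p.o. in PEG-400 (vehicle controls) under 1.5% isoflurane. Basal imaging 3 h later, then kainate 20 mg/kg i.p. in saline. Luciferin EF 150 mg/kg i.p. Images at 2, 4 and 6 h: 60 s, 4×4 binning, ear-to-eye ROI, strongest of about 5 reads. Fold change vs 0 h; two-tailed t test.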

With `COc1cccc(OC)c1/C=C/C(=O)NC(=S)NNC(=O)Cc1cccs1`, in the experiment listed under Homo sapiens, the Activity worked out at 27%.

For the molecule `O=C(Cc1c(F)cccc1F)NNC(=S)NC(=O)Cc1ccccc1`, the Activity in the experiment listed under Homo sapiens was found to be 61%.

As for `COc1cccc(OC)c1/C=C/C(=O)NC(=S)NNC(=O)c1cccs1`, in the experiment listed under Homo sapiens, the Activity stood at 31%.

Turning to `O=C(/C=C/c1ccc(F)cc1)NC(=S)NNC(=O)Cc1cccs1`, in the experiment filed under Homo sapiens, the Activity is 22%.

As usually defined, the IC50 is the concentration needed to halve the response being measured. Turning to `Cc1ccc(/C=C/S(=O)(=O)NCC(=O)Nc2ccc(OCc3ccccc3)cc2)cc1`, the IC50 in experiment [1] was 270 µM. The Activity in the experiment filed under Homo sapiens is 41%.

For `Cc1ccc(/C=C/C(=O)NC(=S)NNC(=O)Cc2cccs2)cc1`, the Activity in the experiment listed under Homo sapiens is 24%.

In the case of `Cc1ccc(CNC(=O)NCCNS(=O)(=O)c2cccc(Cl)c2)cc1`, in experiment [2], the Activity was determined as 36%.

Take `O=C(COc1ccc(Cl)cc1)NCC(=O)Nc1ccc(F)c(F)c1F`: the Activity in experiment [2] worked out at 35%.

In the case of `COc1cccc(OC)c1/C=C/C(=O)NC(=S)NNC(=O)Cc1ccccc1`, the Activity in the experiment listed under Homo sapiens amounted to 32%.

Turning to `Cc1ccc(S(=O)(=O)Nc2ccccc2NC(=O)Nc2ccc(Cl)c(Cl)c2)cc1`, the IC50 in experiment [1] is 280 µM. Moreover, the Activity in the experiment filed under Homo sapiens worked out at 77%.

Consider `O=C(/C=C/c1cc(Br)cc(Br)c1)NC(=S)NNC(=O)Cc1ccccc1`, for which, in the experiment with Mus musculus, the “fold change (FC)” value was 1.4. In addition, the half-inhibitory concentration (IC50) in experiment [1] is 140 µM. In addition, the Activity in the experiment filed under Homo sapiens stood at 20%.

For `Cc1ccc(/C=C/S(=O)(=O)NCC(=O)OCc2ccc(Cl)c(Cl)c2)cc1`, the Activity in experiment [2] stood at 32%.

Turning to `O=C(/C=C/c1cc(Br)cc(Br)c1)NC(=S)NNC(=O)Cc1ccc(F)cc1`, the Activity in the experiment filed under Homo sapiens was 54%.

For `O=C(/C=C/c1c(F)cc(F)cc1F)NC(=S)NNC(=O)Cc1ccccc1`, in the experiment filed under Homo sapiens, the Activity was determined as 38%.

Regarding `CC(C)c1ccc(/C=C/C(=O)NC(=S)NNC(=O)Cc2cccs2)cc1`, the Activity in the experiment listed under Homo sapiens came out at 28%.

Take `O=C(Cc1cccs1)NNC(=S)NC(=O)Cc1ccccc1`: the Activity in the experiment listed under Homo sapiens turned out to be 61%.

Regarding `O=C(O)CC(=O)O` [MALONIC ACID], the IC50 in experiment [1] is 770 µM. The Activity in the experiment filed under Homo sapiens is 63%.

As to `Cc1cccc(CC(=O)NNC(=S)NC(=O)Cc2ccccc2)c1`, the Activity in the experiment filed under Homo sapiens came to 53%.

Turning to `O=C(/C=C/c1cc(Br)cc(Br)c1)NC(=S)NNC(=O)CCc1ccccc1`, in the experiment filed under Homo sapiens, the Activity was 44%.

For the molecule `O=C(Cc1ccc(F)cc1)NNC(=S)NC(=O)Cc1ccccc1`, the Activity in the experiment filed under Homo sapiens came out at 62%.

Take `O=C(/C=C/c1ccc(Cl)cc1)NC(=S)NNC(=O)Cc1cccs1`: the Activity in the experiment listed under Homo sapiens is 23%.

In the case of `O=C(/C=C/c1ccc(F)cc1)NC(=S)NNC(=O)c1cccs1`, in the experiment listed under Homo sapiens, the Activity was found to be 46%.

On to `O=C(Cc1cc(F)cc(F)c1)NNC(=S)NC(=O)Cc1ccccc1`, for which the Activity in the experiment listed under Homo sapiens is 55%.

For `O=C(/C=C/c1ccc(F)cc1)NC(=S)NNC(=O)Cc1ccccc1`, the Activity in the experiment filed under Homo sapiens is 45%.

Turning to `O=C(/C=C/c1ccc(C(F)(F)F)cc1)NC(=S)NNC(=O)Cc1cccs1`, the Activity in the experiment listed under Homo sapiens was 44%.

In the case of `O=C(Cc1ccc(F)cc1)NNC(=S)NC(=O)Cc1ccc(F)cc1`, the Activity in the experiment filed under Homo sapiens worked out at 49%.

For the molecule `O=C(/C=C/c1c(F)cc(F)cc1F)NC(=S)NNC(=O)Cc1cccs1`, in the experiment filed under Homo sapiens, the Activity amounted to 39%.

Source of the values: ChEMBL document CHEMBL4033718, “A novel serine racemase inhibitor suppresses neuronal over-activation in vivo” (Bioorg Med Chem, 2017).
